Rows were chosen to be rich in hits. Some 2.8% of all compounds tested hit in one or more screens of this group.
DENV2 CPE rescue = inhibitors of DENV2 cytopathic effect. DENV2-infected cells, cytopathic effect rescue, plate reader. CPE inhibition, % at 9.99 µM. actives 1.7% (n = 350,000). AID 651640; in the data active means CPE inhibition above about 20%, passing the limit was not always enough; inconclusive means no clear call, values can overlap the other calls; tested in BHK-21 cells;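 further: 0% = median of neutral control wells and 100% = median of positive control wells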
SIRT5 inh = sirtuin-5 (human) deacylase inhibition; actives 1.1% (n = 330,000); AID 652115; inhibition, % at 15 µM; Purified SirT5, succinyl-peptide AMC, trypsin-coupled fluorescence; in the data active means inhibition above about 15%; inconclusive means no clear call, values can overlap the other calls
E-selectin induc = E-selectin induction on HUVECs; actives 0.37% (n = 260,000); activation, % at 7.58 µM; P16581; HUVEC E-selectin immunofluorescence imaging; normalized: neutral wells 0, TNF-alpha wells 100;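 active means mean E-selectin-positive cell signal at least 10% of the positive control, reached in at least 60% of replicates, without over 20% cell loss; inconclusive means no rule given, readout overlaps actives, possibly toxicity-flagged; inactive means the rest, including those meeting only one limit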
Target sequence (P16581 whole entry, looked up): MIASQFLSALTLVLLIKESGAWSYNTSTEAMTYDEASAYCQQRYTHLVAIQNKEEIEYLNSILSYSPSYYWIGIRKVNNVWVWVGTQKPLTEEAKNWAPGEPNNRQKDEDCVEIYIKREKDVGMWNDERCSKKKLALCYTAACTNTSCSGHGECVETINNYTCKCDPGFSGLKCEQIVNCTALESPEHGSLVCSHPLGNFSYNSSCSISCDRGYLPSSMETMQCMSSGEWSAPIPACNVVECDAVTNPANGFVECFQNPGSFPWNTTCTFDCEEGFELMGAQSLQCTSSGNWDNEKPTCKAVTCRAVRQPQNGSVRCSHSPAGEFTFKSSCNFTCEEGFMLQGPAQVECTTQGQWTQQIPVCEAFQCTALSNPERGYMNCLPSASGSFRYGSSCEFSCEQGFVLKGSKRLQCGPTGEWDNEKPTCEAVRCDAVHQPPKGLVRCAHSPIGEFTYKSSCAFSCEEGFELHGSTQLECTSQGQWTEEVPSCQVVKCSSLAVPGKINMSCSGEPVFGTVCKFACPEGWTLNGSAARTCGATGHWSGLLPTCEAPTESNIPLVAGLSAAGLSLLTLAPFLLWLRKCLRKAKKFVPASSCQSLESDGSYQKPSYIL
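Test system: HUVEC; input: 3,000 HUVEC/well; measured by: immunofluorescence imaging; read-out: % PE-positive cells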
* hit, by the source's call; ? = inconclusive; / = no result given.

SMILES	DENV2 CPE rescue	SIRT5 inh	E-selectin induc
O=C(Nc1nccs1)c1cc(-c2ccncc2)nc2ccccc12	?	1	/
O=C(COC(=O)/C=C/c1ccc(S(=O)(=O)N2CCOCC2)cc1)NCc1ccccc1	-7	0	4
CC(C)(C)OC(=O)NCCOCCOCCNc1ncnc2ccc(Br)cc12	20*	2	/
C[C@H]1CCCCO[C@H](CN(C)S(=O)(=O)c2ccc(Cl)cc2)[C@@H](C)CN([C@@H](C)CO)C(=O)c2cc(NC(=O)c3ccccc3)ccc2O1	-1	-11	3
CCC(C)CN1C(=O)CSCC1(C)C(=O)Nc1ccc2c(c1)OCCO2 (stereo not drawn)	31*	2	0
O=C(C[C@@H]1CC[C@@H]2[C@H](COC[C@H](O)CN2Cc2ccccc2F)O1)N[C@@H]1CCN(Cc2ccccc2)C1	6	0	0
C[C@@H]1CN([C@@H](C)CO)C(=O)Cc2cc(NC(=O)NC3CCCCC3)ccc2O[C@H]1CN(C)CC1CC1	41*	-4	-2
CC(C)NC(=O)Nc1ccc2c(c1)C(=O)N([C@@H](C)CO)C[C@@H](C)[C@@H](CN(C)S(=O)(=O)c1ccccc1)OCCCC[C@@H](C)O2	-4	4	0
CCN(CC(=O)Nc1ccc(NC(C)=O)cc1)C(=O)Cc1c(Cl)cccc1Cl	55*	-1	0
COc1ccc(NC(=O)Nc2ccc3c(c2)CC(=O)N([C@@H](C)CO)C[C@H](C)[C@@H](CN(C)C(=O)Nc2ccc(F)cc2)O3)cc1	-1	2	0
C[C@@H]1CN([C@H](C)CO)C(=O)c2cccc(NC(=O)C3CC3)c2O[C@@H]1CN(C)CC1CC1	-4	-7	77*
CCC(=O)N(C)C[C@H]1Oc2cc(C#CCN(C)C)ccc2S(=O)(=O)N([C@@H](C)CO)C[C@@H]1C	2	1	0
Cc1cn(CC(=O)NCCCN2CCCC2=O)c(=O)[nH]c1=O	?	-1	0
CO[C@H]1CN(C)C(=O)c2ccc(NS(=O)(=O)c3ccccc3)cc2OC[C@@H](C)N(C)C[C@@H]1C	/	/	0
C[C@H](CO)N1C[C@H](C)[C@H](CN(C)C(=O)c2ccccc2)OCCCC[C@H](C)Oc2ccc(NC(=O)CCCCCC(=O)Nc3ccccc3N)cc2C1=O	13	3	/
CCCC(=O)Nc1ccc2c(c1)OC[C@@H](C)NC[C@H](C)[C@@H](OC)CN(C)C2=O	12	-4	0
O=C(C[C@H]1C=C[C@H](NC(=O)Nc2ccc(C(F)(F)F)cc2)[C@H](CO)O1)NCCN1CCCC1	-1	1	0
COCCn1c(C(=O)N2CCCC2)cc2c1C[C@H]1CN(C(=O)c3ccccc3)[C@@](Cc3ccc(F)cc3)(C(=O)OC)[C@@H]21	64*	/	0
Cc1cc(C(=O)Nc2cccc3c2O[C@@H](CN(C)S(=O)(=O)c2ccc(F)cc2)[C@H](C)CN([C@H](C)CO)C3=O)n(C)n1	15	-1	3
C[C@@H]1CN([C@H](C)CO)C(=O)c2cc(NS(=O)(=O)c3cccs3)ccc2O[C@@H](C)CCCCO[C@H]1CN(C)Cc1ccc(C(=O)O)cc1	2	8	0
COC(=O)C[C@@H]1CC[C@H]2[C@H](COc3ccc(NS(=O)(=O)c4ccc(F)cc4)cc3C(=O)N2C)O1	-5	-1	0
CCOC(=O)C[C@H]1c2cc(F)ccc2S(=O)(=O)N1c1ccccc1	-7	3	0
N#C[C@@H]1[C@@H](c2ccccc2C2=CCCCC2)[C@@H](CO)N1S(=O)(=O)c1ccccc1	21*	/	0
CCCNC(=O)N1[C@H](CO)[C@H](c2ccccc2)[C@@H]1CNC(=O)c1ccc(F)cc1	104*	/	0
CC(=O)Nc1cc(-c2cccc(NS(C)(=O)=O)c2)cn2c(-c3cccc(C(C)=O)c3)cnc12	33*	-7	0
SMILES	DENV2 CPE rescue	SIRT5 inh	E-selectin induc
C=CCNC(=S)N1CCC(C(=O)c2ccc(F)cc2)CC1	53*	2	0
C[C@@H]1CN([C@@H](C)CO)C(=O)Cc2cc(NS(=O)(=O)c3ccc(Cl)cc3)ccc2O[C@H]1CN(C)C(=O)NC1CCCCC1	-14	1	0
C/C=C/c1ccc([C@@H]2[C@@H](CO)N(CCC(F)(F)F)C23CN(C(C)=O)C3)cc1	3	/	0
c1ccc(CCc2nc(-c3ccc(-n4cccc4)cc3)no2)cc1	-4	18*	0
O=C(C[C@@H]1CC[C@H]2[C@@H](COC[C@@H](O)CN2C(=O)c2ccncc2)O1)Nc1ccc(-c2ccccc2)cc1	21*	4	0
C[C@@H](NC(=O)C[C@@H]1C[C@H]2c3cc(NC(=O)NC4CCCC4)ccc3O[C@H]2[C@H](CO)O1)c1ccccc1	2	-2	0
COc1ccc2c3c(n(C)c2c1)[C@H](CO)N(C(=O)c1ccccc1)CC31CN(C(=O)c2ccccc2)C1	7	1	0
COc1ccc(N2CCN(C(=O)[C@@H](NC(=O)c3ccccc3Cl)C(C)C)CC2)cc1	-8	16*	0
C[C@H]1CN([C@@H](C)CO)C(=O)Cc2cc(NC(=O)NC3CCCCC3)ccc2O[C@H]1CN(C)Cc1ccc(-c2ccccc2)cc1	-25	0	4
Cc1nc2ccccc2nc(=O)c1NNc1ccccc1	1	-3	/
C[C@]12c3[nH]c4ccc(Cl)cc4c3CCN1C(=O)[C@@H](CC(=O)NCCC1=CCCCC1)C[C@@H]2C(=O)N1CCCCC1	0	-1	0
CC(C)(C)[S@](=O)N1Cc2cc(C(=O)N[C@H]3CCN(Cc4ccccc4)C3)nc(-c3cccc(-c4cccnc4)c3)c2[C@@H]1CCO	8	0	1
CC(C)Cn1c(N)c(C(=O)COC(=O)c2cc(-c3ccccc3)nc3ccccc23)c(=O)n(C)c1=O	30*	/	0
Cc1ccc(S(=O)(=O)Nc2ccc3c(c2)CC(=O)N([C@H](C)CO)C[C@H](C)[C@@H](CN(C)CC2CCCCC2)O3)cc1	6	19*	0
Cc1sc2ncnc(N3CCC(C(=O)Nc4ccc(Cl)c(Cl)c4)CC3)c2c1C	-10	-2	1
C[C@@H]1CN([C@H](C)CO)C(=O)c2cc(-c3cccc(F)c3)cnc2O[C@@H]1CN(C)C(=O)C1CC1	/	/	0
C[C@@H]1CCCCO[C@H](CN(C)C(=O)Nc2ccc(F)cc2)[C@@H](C)CN([C@@H](C)CO)C(=O)c2cc(N(C)C)ccc2O1	/	/	0
O=C(C[C@H]1CC[C@@H](NC(=O)C2CC2)[C@@H](CO)O1)NC1CCC1	?	3	0
O=C(Cc1cccnc1)N[C@@H]1CC[C@@H](CCn2cc(-c3ccccc3F)nn2)O[C@@H]1CO	16	-1	-2
CC(C)CN(C(=O)CSc1nnc(-c2cccs2)n1N)c1c(N)n(Cc2ccccc2)c(=O)[nH]c1=O	-2	2	2
CC(C)NC(=O)Nc1cccc2c1O[C@@H](CN(C)Cc1ccc(C(F)(F)F)cc1)[C@@H](C)CN([C@@H](C)CO)C2=O	?	0	-6
COc1ccc(-c2ccccc2[C@@H]2[C@@H](CO)N(C(=O)NC(C)C)[C@H]2C#N)cc1	10	-1	0
C[C@@H]1CN([C@H](C)CO)C(=O)c2cc(C#CC(C)(C)O)cnc2O[C@H]1CN(C)Cc1cncnc1	3	-2	0
COc1ccccc1S(=O)(=O)N(C)C[C@@H]1Oc2cc(C#CCC3CCCC3)ccc2S(=O)(=O)N([C@@H](C)CO)C[C@H]1C	0	12	0
COCCNC(=O)CCCn1c(=O)c2cc(OC)c(OC)cc2n(CC(=O)Nc2ccccc2OC)c1=O	8	1	3
SMILES	DENV2 CPE rescue	SIRT5 inh	E-selectin induc
CCCC#Cc1ccc2c(c1)O[C@@H](CN(C)CC1CCOCC1)[C@@H](C)CN([C@H](C)CO)S2(=O)=O	8	7	0
C[C@H](CO)N1C[C@H](C)[C@H](CN(C)S(=O)(=O)c2ccc(F)cc2)Oc2ccc(NC(=O)CCCCCC(=O)Nc3ccccc3N)cc2C1=O	-1	/	-6
COCC(=O)N1[C@H](CO)[C@H]2c3ccccc3N(C(=O)c3cccnc3)C[C@H]21	59*	6	0
COCCNC(=O)C1(C)CCN(C(=O)c2ccc3c(c2)C(C)(C)CCC3(C)C)C1 (stereo not drawn)	-3	-1	0
O=C(C[C@@H]1CC[C@@H]2[C@H](COC[C@H](O)CN2S(=O)(=O)c2cccc(Cl)c2)O1)NC1Cc2ccccc2C1	11	-3	0
COC(=O)C1=C(C)NC(=O)/C1=C\N(C)C	-2	0	39*
